Laboratory results as given in ChEMBL document CHEMBL1914438, “Synthesis and biological activity of novel N-cycloalkyl-(cycloalkylaryl)-2-[(3-R-2-oxo-2H-[1,2,4]triazino[2,3-c]quinazoline-6-yl)thio]acetamides” (2011).

How the values were obtained:
Format in all cases: functional
COLO 205 = assay: Cytotoxicity against human COLO205 cells assessed as cell growth at 10^-5 M after 48 hrs by SRB assay; details: COLO 205, 48 h, read-out: Activity
Summary of the method: (§1)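 NCI 60-cell-line one-dose primary screen: cells inoculated and preincubated 24–48 h, then test agent added at a single 10^-5 M concentration for a further 48 h. Endpoint is sulforhodamine B protein staining read spectrophotometrically. Reported as percent growth relative to untreated control cells.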

Mycobacterium [1] = assay: Antibacterial activity against Mycobacterium luteum assessed as zone of inhibition at 0.1 mg/mL after 24 hrs by stiff-plate agar-diffusion method; details: read-out: DIZ
RPMI-8226 [2] = assay: Cytotoxicity against human RPMI8226 cells assessed as cell growth at 10^-5 M after 48 hrs by SRB assay; details: RPMI-8226, 48 h, read-out: Activity
Summary of the method: (§2)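 NCI human tumor cell line panel from nine cancer types. Each line was inoculated and preincubated 24–48 h, then exposed to a single concentration (10^-5 M) for 48 h. Growth was read by sulforhodamine B protein staining, measured spectrophotometrically. Value reported as percent growth of treated cells relative to untreated controls.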

Aspergillus niger = assay: Antifungal activity against Aspergillus niger assessed as zone of inhibition of late spore formation at 0.5 mg/mL after 48 to 72 hrs by stiff-plate agar-diffusion method; details: read-out: DIZ
KM12 = assay: Cytotoxicity against human KM12 cells assessed as cell growth at 10^-5 M after 48 hrs by SRB assay; details: KM12, 48 h, read-out: Activity; summary of the method: as §1
Staphylococcus aureus = assay: Antibacterial activity against Staphylococcus aureus assessed as zone of inhibition at 0.5 mg/mL after 24 hrs by stiff-plate agar-diffusion method; details: read-out: DIZ
CAKI-1 = assay: Growth inhibition of human Caki1 cells after 48 hrs by SRB assay; details: CAKI-1, 48 h
Summary of the method: (§3)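 NCI panel of about 60 human tumor lines, 48 h continuous exposure at five 10-fold dilutions from 10^-4 to 10^-8 M. SRB protein staining was read as absorbance at time zero, in untreated controls and at each concentration. GI50 is the concentration giving 50% lower net protein increase than controls. TGI is where Ti = Tz, and LC50 is 50% protein loss versus start.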

NCI-H522 = assay: Cytotoxicity against human NCI-H522 cells assessed as cell growth at 10^-5 M after 48 hrs by SRB assay; details: NCI-H522, 48 h, read-out: Activity; summary of the method: as §2
RXF 393 = assay: Growth inhibition of human RXF393 cells after 48 hrs by SRB assay; details: RXF 393, 48 h
Summary of the method: (§4)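 NCI 60-cell-line human tumor panel. Cells were inoculated and preincubated for 24–48 h, then exposed continuously to compound for 48 h. Primary screen used a single 10^-5 M concentration. Growth was measured by sulforhodamine B protein staining, read spectrophotometrically, and reported as percent growth versus untreated controls. Selected compounds were also run at five 10-fold dilutions (10^-4 to 10^-8 M) to derive GI50 from time-zero-corrected absorbances.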

PC-3 = assay: Cytotoxicity against human PC3 cells assessed as cell growth at 10^-5 M after 48 hrs by SRB assay; details: PC-3, 48 h, read-out: Activity; summary of the method: as §2
BT-549 = assay: Cytotoxicity against human BT549 cells assessed as cell growth at 10^-5 M after 48 hrs by SRB assay; details: BT-549, 48 h, read-out: Activity; summary of the method: as §1
RPMI-8226 [3] = assay: Growth inhibition of human RPMI8226 cells after 48 hrs by SRB assay; details: RPMI-8226, 48 h; summary of the method: as §3
IGROV-1 = assay: Growth inhibition of human IGROV1 cells after 48 hrs by SRB assay; details: IGROV-1, 48 h; summary of the method: as §3
U-251 = assay: Growth inhibition of human U251 cells after 48 hrs by SRB assay; details: U-251, 48 h; summary of the method: as §4
UO-31 = assay: Cytotoxicity against human UO31 cells assessed as cell growth at 10^-5 M after 48 hrs by SRB assay; details: UO-31, 48 h, read-out: Activity; summary of the method: as §2
SNB-19 = assay: Cytotoxicity against human SNB19 cells assessed as cell growth at 10^-5 M after 48 hrs by SRB assay; details: SNB-19, 48 h, read-out: Activity; summary of the method: as §2
Yamadazyma tenuis = assay: Antifungal activity against Candida tenuis assessed as zone of inhibition at 0.1 mg/mL after 48 to 72 hrs by stiff-plate agar-diffusion method; details: read-out: DIZ
SR = assay: Growth inhibition of human SR cells after 48 hrs by SRB assay; summary of the method: as §4
SK-MEL-5 = assay: Cytotoxicity against human SK-MEL-5 cells assessed as cell growth at 10^-5 M after 48 hrs by SRB assay; details: SK-MEL-5, 48 h, read-out: Activity; summary of the method: as §2
[4] = tested on: Photobacterium leiognathi; assay: Antibacterial activity against Photobacterium leiognathi Sh1 assessed as inhibition of bacterial luminescence at 0.25 mg/mL after 10 mins by bioluminometry-based chronic action test; parameters: scale not given: the % may be the effect or the level left; details: in the assay text read “after 16 to 18 hrs” for “after 10 mins”
Summary of the method: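 Chronic (growth plus luminescence) test with P. leiognathi Sh1 at 10^5 cells/mL in chloride solution, compounds added in DMSO. After 10 min at 25 °C, growth medium added at 1:50 and the mix incubated 16–18 h at 30 °C. Luminescence then measured by bioluminometer as % of untreated control. Tetracycline reference.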

MDA-MB-468 = assay: Growth inhibition of human MDA-MB-468 cells after 48 hrs by SRB assay; details: MDA-MB-468, 48 h; summary of the method: as §3
Escherichia coli = assay: Antibacterial activity against Escherichia coli assessed as zone of inhibition at 0.1 mg/mL after 24 hrs by stiff-plate agar-diffusion method; details: read-out: DIZ
EKVX = assay: Growth inhibition of human EKVX cells after 48 hrs by SRB assay; summary of the method: as §3
OVCAR-3 = assay: Cytotoxicity against human OVCAR3 cells assessed as cell growth at 10^-5 M after 48 hrs by SRB assay; details: OVCAR-3, 48 h, read-out: Activity; summary of the method: as §2
ACHN = assay: Cytotoxicity against human ACHN cells assessed as cell growth at 10^-5 M after 48 hrs by SRB assay; details: read-out: Activity; summary of the method: as §1
Mycobacterium [5] = assay: Antibacterial activity against Mycobacterium luteum assessed as zone of inhibition at 0.5 mg/mL after 24 hrs by stiff-plate agar-diffusion method; details: read-out: DIZ
HCT-116 = assay: Cytotoxicity against human HCT116 cells assessed as cell growth at 10^-5 M after 48 hrs by SRB assay; details: HCT-116, 48 h, read-out: Activity; summary of the method: as §1
HOP-62 = assay: Cytotoxicity against human HOP62 cells assessed as cell growth at 10^-5 M after 48 hrs by SRB assay; details: HOP-62, 48 h, read-out: Activity; summary of the method: as §1
[6] = read-out: pLC50 (the source's name) (converted)

For `CCC1C2CCC(C2)C1NC(=O)CSc1nc2ccccc2c2nc(=O)c(-c3ccc(OC)cc3)nn12` (centres undefined), the growth at 10 µM (COLO 205) was 28.6%, the zone of inhibition at 100 µg/mL (Mycobacterium [1]) was 0 mm and the growth at 10 µM (RPMI-8226 [2]) was 47.4%. It also gave a zone of inhibition at 500 µg/mL (Aspergillus niger) of 18 mm, a growth at 10 µM (KM12) of 68.3% and a zone of inhibition at 500 µg/mL (Staphylococcus aureus) of 0 mm. The GI50 (CAKI-1) was 3.72 µM, the CC50 (CAKI-1; [6]) was greater than 50.1 µM and the TGI (CAKI-1; read-out: pTGI (converted)) was 38.9 µM. It also gave a growth at 10 µM (NCI-H522) of -49.9%, a GI50 (RXF 393) of 1.48 µM and a CC50 (RXF 393; [6]) of 17.4 µM. The TGI (RXF 393; read-out: pTGI (converted)) was 4.17 µM, the growth at 10 µM (PC-3) was 55.1% and the growth at 10 µM (BT-549) was 90.9%. For the same compound, the GI50 (RPMI-8226 [3]) was 2.95 µM, the CC50 (RPMI-8226 [3]; [6]) was greater than 50.1 µM and the TGI (RPMI-8226 [3]; read-out: pTGI (converted)) was 38 µM. For the same compound, the GI50 (IGROV-1) was 2.69 µM, the CC50 (IGROV-1; [6]) was greater than 50.1 µM and the TGI (IGROV-1; read-out: pTGI (converted)) was 36.3 µM. It also gave a GI50 (U-251) of 1 µM, a CC50 (U-251; [6]) of 5.75 µM and a TGI (U-251; read-out: pTGI (converted)) of 2.29 µM. The growth at 10 µM (UO-31) was -12.7%, the growth at 10 µM (SNB-19) was 39.8% and the zone of inhibition at 100 µg/mL (Yamadazyma tenuis) was 0 mm. It also gave a GI50 (SR) of 1.35 µM, a CC50 (SR; [6]) greater than 50.1 µM and a TGI (SR; read-out: pTGI (converted)) of 7.41 µM. The growth at 10 µM (SK-MEL-5) was 59.8%, the Activity [4] was 80% and the GI50 (MDA-MB-468) was 1.35 µM. It also gave a CC50 (MDA-MB-468; [6]) of 30.2 µM, a TGI (MDA-MB-468; read-out: pTGI (converted)) of 3.98 µM and a zone of inhibition at 100 µg/mL (Escherichia coli) of 0 mm. For the same compound, the GI50 (EKVX) was 1.95 µM, the CC50 (EKVX; [6]) was greater than 50.1 µM and the TGI (EKVX; read-out: pTGI) was greater than 50.1 µM. For the same compound, the growth at 10 µM (OVCAR-3) was -69.7%, the growth at 10 µM (ACHN) was -17.1% and the zone of inhibition at 500 µg/mL (Mycobacterium [5]) was 0 mm. It also gave a growth at 10 µM (HCT-116) of 64.3% and a growth at 10 µM (HOP-62) of -19.5%.
